Test results published in ChEMBL document CHEMBL3124843, “Synthesis, cytostatic, antimicrobial, and anti-HCV activity of 6-substituted 7-(het)aryl-7-deazapurine ribonucleosides” (J Med Chem, 2014).
The source made the active and inactive calls. No rule for the calls is given here.

Columns and labels:
[1] = Cytotoxicity against human HuH7 cells infected with Hepatitis C virus subtype 2a; format: cell-based, Huh-7
[2] = system: Hepatitis C virus; assay: Antiviral activity against Hepatitis C virus subtype 2a infected in human HuH7 cells; format: functional, organism-based, Hepacivirus hominis; details: genotype 2a, Huh-7
[3] = Cytotoxicity against human HuH7 cells infected with Hepatitis C virus subtype 1b; format: cell-based, Huh-7
[4] = system: Hepatitis C virus; assay: Antiviral activity against Hepatitis C virus subtype 1b infected in human HuH7 cells; format: functional, organism-based, Hepacivirus hominis; details: genotype 1b, Huh-7
[5] = system: Candida tropicalis; assay: Antifungal activity against Candida tropicalis after 48 hrs; format: functional, organism-based
[6] = system: Pichia kudriavzevii; assay: Antifungal activity against Candida crusei after 48 hrs; format: functional, organism-based
[7] = system: Candida parapsilosis; assay: Antifungal activity against Candida parapsilosis after 48 hrs; format: functional, organism-based
[8] = system: Candida albicans; assay: Antifungal activity against Candida albicans after 48 hrs; format: functional, organism-based
[9] = system: Pseudomonas aeruginosa; assay: Antibacterial activity against multi-resistant Pseudomonas aeruginosa A/16575 after 24 hrs; format: functional, organism-based
[10] = system: Escherichia coli; assay: Antibacterial activity against multi-resistant Escherichia coli C/16702 after 24 hrs; format: functional, organism-based
[11] = system: Staphylococcus haemolyticus; assay: Antibacterial activity against methicillin-resistant Staphylococcus haemolyticus A/16568 after 24 hrs; format: functional, organism-based
[12] = system: Staphylococcus aureus; assay: Antibacterial activity against methicillin-resistant Staphylococcus aureus MRSA 4591 after 24 hrs; format: functional, organism-based
[13] = system: Pseudomonas aeruginosa; assay: Antibacterial activity against Pseudomonas aeruginosa CCM 3955 after 24 hrs; format: functional, organism-based
[14] = system: Escherichia coli; assay: Antibacterial activity against Escherichia coli CCM 3954 after 24 hrs; format: functional, organism-based
[15] = system: Staphylococcus aureus; assay: Antibacterial activity against Staphylococcus aureus CCM 3953 after 24 hrs; format: functional, organism-based
[16] = system: Enterococcus faecalis; assay: Antibacterial activity against Enterococcus faecalis CCM 4224 after 24 hrs; format: functional, organism-based
[17] = Antiproliferative activity against human HeLaS3 cells after 72 hrs by XTT assay; format: functional, cell-based; details: HeLa S3, 72 h
Summary of the method: (§1)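 Antiproliferative test on HL-60 promyelocytic leukemia and HeLa S3 cervical carcinoma cells growing in liquid suspension.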

[18] = system: HL-60; assay: Antiproliferative activity against human HL60 cells after 72 hrs by XTT assay; format: functional, cell-based; details: HL-60, 72 h; summary of the method: as §1
[19] = system: HepG2; assay: Antiproliferative activity against human HepG2 cells after 72 hrs by XTT assay; format: functional, cell-based; details: HepG2, 72 h
[20] = system: MRC5; assay: Cytostatic activity against human MRC5 cells after 72 hrs by MTT assay; format: ADME, cell-based; details: MRC5, 72 h
Summary of the method: (§2)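 IC50 is the concentration that cuts cell growth by 50%, read by quantitative metabolic MTT staining after a 3-day treatment. The resistant sublines were made by raising the concentration of the cytotoxic drug step by step. CEM-DNR-bulk (daunorubicin-selected) stably overexpresses mrp-1. K562-TAX (paclitaxel-selected) expresses only mdr-1. HCT116p53−/− carries null p53 alleles. BJ and MRC-5 are nonmalignant fibroblasts.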

[21] = system: BJ; assay: Cytostatic activity against human BJ cells after 72 hrs by MTT assay; format: ADME, cell-based; summary of the method: as §2
[22] = system: HCT-116; assay: Cytostatic activity against p53-deficient human HCT116 cells after 72 hrs by MTT assay; format: functional, cell-based; details: HCT-116, 72 h; summary of the method: as §2
[23] = system: HCT-116; assay: Cytostatic activity against human HCT116 cells after 72 hrs by MTT assay; format: functional, cell-based; details: HCT-116, 72 h; summary of the method: as §2
[24] = system: A549; assay: Cytostatic activity against human A549 cells after 72 hrs by MTT assay; format: functional, cell-based; details: A549, 72 h; summary of the method: as §2
[25] = system: K562; assay: Cytostatic activity against paclitaxel-resistant human K562 cells after 72 hrs by MTT assay; format: functional, cell-based; details: K562, 72 h; summary of the method: as §2
[26] = system: K562; assay: Cytostatic activity against human K562 cells after 72 hrs by MTT assay; format: functional, cell-based; details: K562, 72 h; summary of the method: as §2
[27] = Cytostatic activity against human CEM-DNR-bulk cells after 72 hrs by MTT assay; format: functional, cell-based; summary of the method: as §2
[28] = system: CCRF-CEM; assay: Cytostatic activity against human CCRF-CEM cells after 72 hrs by MTT assay; format: functional, cell-based; summary of the method: as §2

| SMILES | CC50 [1] [µM] | EC50 [2] [µM] | CC50 [3] [µM] | EC50 [4] [µM] | Activity [5] | Activity [6] | Activity [7] | Activity [8] | Activity [9] | Activity [10] | Activity [11] | Activity [12] | Activity [13] | Activity [14] | Activity [15] | Activity [16] | IC50 [17] [µM] | IC50 [18] [µM] | IC50 [19] [µM] | IC50 [20] [µM] | other results |
| --- | --- | --- | --- | --- | --- | --- | --- | --- | --- | --- | --- | --- | --- | --- | --- | --- | --- | --- | --- | --- | --- |
| CN(C)c1ncnc2c1ccn2[C@@H]1O[C@H](CO)[C@@H](O)[C@H]1O | > 44 | 0.97 | > 44 | 0.27 | inactive | inactive | inactive | inactive | inactive | inactive | inactive | inactive | inactive | inactive | inactive | inactive | 10.6 | 0.87 | 1.81 | 58.2 | IC50 [21]: 5.3 µM; IC50 [22]: 5.09 µM; IC50 [23]: 18.4 µM; IC50 [24]: > 20 µM; IC50 [25]: 0.89 µM; IC50 [26]: 5.28 µM; IC50 [27]: 2.6 µM; IC50 [28]: 0.63 µM |
| Cc1nc(N)c2c(-c3ccccc3)cn([C@@H]3O[C@H](CO)[C@@H](O)[C@H]3O)c2n1 | > 44 | > 44 | > 44 | > 44 | inactive | inactive | inactive | inactive | inactive | inactive | inactive | inactive | inactive | inactive | inactive | inactive | > 20 | > 20 | > 20 | > 100 | IC50 [21]: > 100 µM; IC50 [22]: > 20 µM; IC50 [23]: > 100 µM; IC50 [24]: > 20 µM; IC50 [25]: > 20 µM; IC50 [26]: > 20 µM; IC50 [27]: > 20 µM; IC50 [28]: > 20 µM |
| CN(C)c1ncnc2c1c(-c1cc3ccccc3o1)cn2[C@@H]1O[C@H](CO)[C@@H](O)[C@H]1O | > 44 | > 44 | > 44 | 19.2 | inactive | inactive | inactive | inactive | inactive | inactive | inactive | inactive | inactive | inactive | inactive | inactive | > 20 | > 20 | > 20 | > 100 | IC50 [21]: > 100 µM; IC50 [22]: > 20 µM; IC50 [23]: > 20 µM; IC50 [24]: > 20 µM; IC50 [25]: > 20 µM; IC50 [26]: > 20 µM; IC50 [27]: > 20 µM; IC50 [28]: > 20 µM |
| CSc1ncnc2c1c(-c1cc3ccccc3o1)cn2[C@@H]1O[C@H](CO)[C@@H](O)[C@H]1O | > 44 | 29.6 | > 44 | 8.03 | inactive | inactive | inactive | inactive | inactive | inactive | inactive | inactive | inactive | inactive | inactive | inactive | 1.93 | 1.21 | > 20 | 70.8 | IC50 [21]: 67.2 µM; IC50 [22]: > 20 µM; IC50 [23]: > 20 µM; IC50 [24]: > 20 µM; IC50 [25]: > 20 µM; IC50 [26]: 17.2 µM; IC50 [27]: > 20 µM; IC50 [28]: > 20 µM |
